High-throughput results: PubChem BioAssay, several laboratories
This is one part of a sample in which hits are shown more often than they occur.
L major viab – Leishmania major promastigote growth inhibition; Leishmania major promastigotes, resazurin fluorescence viability; inhibition, % at 10 µM; 200,000 compounds, 9% hits; AID 1063; in the data active means inhibition above about 50%;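 further: promastigotes grown with compound for 44 hours at 28 °C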
MPTP inh – permeability transition pore inhibition. isolated mouse mitochondria, Ca2+ swelling absorbance, 30 min. inhibition, % at 10 µM. 360,000 compounds, 1.4% hits;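 active means inhibition of 50% or more, scaled per plate between neutral and stimulator controls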;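 further: 0% = DMSO wells given calcium and 100% = 1 mM EGTA wells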
T cruzi repl – blocks replication of Trypanosoma cruzi; AID 1885; T. cruzi beta-gal in NIH3T3, luminescence, 90 h; 300,000 compounds, 1.4% hits; inhibition, % (test concentration not listed);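 active means mean inhibition across valid replicates above about 55%, limit read from the data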;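 further: signal also drops with host cell toxicity which is not excluded here; 0% = plate median of DMSO wells and 100% = zero luminescence signal; higher percent means less beta-gal luminescence so fewer parasites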
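assay system = mouse NIH/3T3 fibroblasts infected with β-gal-expressing T. cruzi Tulahuen C4 | input = 5,000 NIH/3T3 host cells per well | buffer or medium = DMEM plus 2% FBS | timing = 3 h host attachment, then at least 90 h co-culture | measured by = GalScreen luminescence, 60 min | evaluation = luminescence reflecting intracellular parasite burden, expressed as percent inhibition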
DTT redox prof – compounds producing H2O2 with reducing agent – biochemical, NIH compound library profiling, artefact control for MLSCN library redox annotation, primary screen; DTT-dependent redox cycling H2O2, phenol red/HRP absorbance; 100% = 100 µM peroxide control, 0% = buffer; activation, % at 10 µM; 200,000 compounds, 0.03% hits;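 active means activation of at least 50% relative to the plate's high and low controls in the primary single-dose screen; inactive means activation below 50%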;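 further: compound incubated with DTT at 0.8 mM final as the reducing agent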
Hep lipid drop – hepatic lipid droplet formation modulation; AML12 mouse hepatocytes, oleate lipid droplets, BODIPY imaging; inhibition, % at 6.5 µM; 240,000 compounds, 0.4% hits; AID 1656;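 active means lipid droplet intensity inhibited by at least 50%, with more than 500 cells counted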
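Assay system: AML12 hepatocytes (mouse) / Also added: 100 µM oleic acid challenge / Times: overnight treatment with compound plus oleate / Detection: high-content imaging of BODIPY-stained droplets and DAPI nuclei / Evaluation: % inhibition of lipid droplet signal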
Rh123 counter – membrane potential counter-screen of mitochondrial pore inhibitors; shares compounds with MPTP inh; isolated mitochondria, Rhodamine 123 fluorescence; inhibition, % at 10 µM; 5,000 compounds, 78% hits; AID 624504; in the data active means inhibition above about 22%;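 further: 0% = DMSO vehicle and 100% = positive control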
MPTP abs DR – MPTP inhibition, dose response swelling confirmation; shares compounds with MPTP inh; isolated mitochondria swelling, absorbance; IC50, µM; 780 compounds, 58% hits; AID 651561; in the data active means IC50 below about 20 µM
MPTP cs DR – active in counter-screen for permeability transition pore inhibitors | shares compounds with MPTP inh | isolated mitochondria counterscreen, fluorescence read-out | IC50, µM | 780 compounds, 49% hits; in the data active means IC50 below about 80 µM
An asterisk follows results filed as active; i = inactive; u = inconclusive; x = no result shown.

SMILES	L major viab	MPTP inh	T cruzi repl	DTT redox prof	Hep lipid drop	Rh123 counter	others
COc1ccc(CC(=O)Nc2cccc(S(=O)(=O)N3CCCCCC3)c2)cc1OC	84*	87*	-103	1	-18	81*
CCc1ccc(CCC(=O)N2CCN(S(=O)(=O)c3sc(C(=O)O)c(C)c3C(=O)O)CC2)cc1	x	-1	x	x	x	x
O=C(Nc1ccc(Cl)c(Cl)c1)Nc1nnc(CSc2ccccc2)s1	11	75*	3	1	-48	40*
O=C(Cn1ncc(Cl)c(Cl)c1=O)c1ccc2c(c1)OCCO2	x	0	x	x	x	x
C/C(=N\NC(=O)c1ccc(-c2ccccc2)cc1)C1C(=O)c2ccccc2C1=O	17	76*	u	0	-31	43*
Cc1cc(SCC(=O)N/N=C/c2ccc(O)cc2O)nc2ccccc12	x	68*	69*	x	-4	71*
O=C1CCCN1CCCNc1ncnc2c1[nH]c1ccc(Cl)cc12	39	0	13	3	-4	x
CC(NCC(O)COc1ccc(Br)cc1)c1ccccc1 (stereo not drawn)	x	81*	38	x	0	-8	MPTP abs DR=5.5*;MPTP cs DR=>80
O/N=C/c1ccc2cccc(OCc3ccccc3)c2n1	x	1	-7	x	-3	x
CS(=O)(=O)N(CC(=O)N1CCCCCC1)c1cccc(F)c1	x	-1	8	x	7	x
Cc1ccc(C)c(S(=O)(=O)N2CCN(C(=O)c3ccc(OCc4c(C)noc4C)cc3)CC2)c1	x	-1	24	x	x	x
O=C(CC1NCCNC1=O)NC1Cc2ccccc2C1 (stereo not drawn)	x	1	1	x	13	x
CCc1c(C)c(C#N)c2[nH]c3ccccc3n2c1=S	x	90*	37	x	-2	81*
S=C(Nc1ccc(Oc2ccccc2)cc1)NC1CCCC1	45	87*	4	0	0	84*
COc1ccc(CNC(=O)CN(Cc2ccc(C)cc2)C(=O)c2csnn2)cc1	x	1	-3	x	12	x
Cc1cnc(C(=O)N2CCN(S(=O)(=O)c3cc(C(F)(F)F)cc(C(F)(F)F)c3)CC2)cn1	x	88*	x	x	x	105*
Cc1cc(C(=O)NC2CCCc3c2cnn3-c2ccc(C)c(C)c2)n(C)n1 (stereo not drawn)	x	93*	-58	x	-182	87*
CCCc1nc2oc3c(NCCN4CCOCC4)ncnc3c2c2c1CCCC2	x	-1	12	x	x	x
CCSc1nsc(NC(=O)Nc2cccc(F)c2)n1	x	98*	42	x	-28	80*
Cc1cc(NC(=O)CCC(=O)N(c2ccc(C)c(F)c2)C(C(=O)NC2CCCC2)c2ccco2)no1 (stereo not drawn)	x	1	-6	x	-9	x
O=C(Nc1ccncc1)c1cccc(S(=O)(=O)N2CCc3ccccc32)c1	x	96*	8	x	x	94*
CSc1nc(N2CCN(c3ccccc3Cl)CC2)c2ccccc2n1	23	0	23	-1	-22	x
CCOC(=O)c1cnc2ccc(C(=O)OC)cc2c1Nc1ccc(C(=O)O)cc1	11	0	1	0	26	x
Nc1c2c(nc3sc4c(c13)CCCCC4)CCCCC2	63*	78*	3	0	-8	93*
O=[N+]([O-])c1ccc(N/N=C/c2ccccc2)c(F)c1	-8	83*	8	1	-9	80*
SMILES	L major viab	MPTP inh	T cruzi repl	DTT redox prof	Hep lipid drop	Rh123 counter	others
CCCCSCCCNC(=O)Nc1ccc(CC)cc1	4	86*	2	-1	2	83*
CCOC(=O)C1(CCOc2ccccc2)CCN(Cc2ccc(OC)c(COC)c2)CC1	x	86*	32	x	0	74*
C=CCOc1c(CNc2ccc(S(N)(=O)=O)cc2)cccc1OC	-5	0	-8	1	-20	x
COc1cccc(CC2(CO)CCCN(Cc3ccccc3Cl)C2)c1 (stereo not drawn)	x	1	26	x	-2	x
O=C(O)/C=C\C(=O)Nc1cccc(C(=O)Nc2cccc(O)c2)c1	-4	-2	-21	0	-1	x
Oc1ccc(Oc2ccc(Oc3ccc(O)cc3)cc2)cc1	x	62*	-70	x	-18	80*
CCOC(=O)c1cnc(-n2nc(C)cc2C)nc1NC1CCCC1	x	8	52	x	-44	x
COc1ccc2c(=O)cc(-c3cccnc3)oc2c1OC	x	-1	-5	x	2	x
C/C(=N\NC(=O)c1ccc(Br)cc1)C1C(=O)c2ccccc2C1=O	-11	74*	1	0	-15	79*
CC1=CC(C)(C)N=C(Nc2nc(C)c3cc(C)cc(C)c3n2)N1	97*	95*	53	0	-12	101*
CC(=O)Nc1ccc(-c2ccnc3c2CC(C(=O)NCc2ccccc2)O3)cc1 (stereo not drawn)	x	-1	x	x	x	x
COc1ccccc1N1CCN(C2CCN(C(=O)COc3ccccc3)CC2)CC1	-4	-2	-14	0	0	x
CCCCNC(=O)CSc1nc2cc3c(cc2c(=O)n1CCCC(=O)NCCc1ccc(OC)c(OC)c1)OCO3	12	-2	23	0	-2	x
CCn1c(-c2ccco2)nc2ccccc21	4	92*	-13	0	6	2	MPTP abs DR=8.7*;MPTP cs DR=>80
CCN1CCN(Cc2ccc(NC(=O)Nc3ccc(SC)cc3)cc2)CC1	4	52*	19	1	4	-10	MPTP abs DR=i;MPTP cs DR=>80
O=C(NNc1nc2ccccc2s1)Nc1ccc(Cl)c(Cl)c1	x	74*	11	x	4	75*
COc1ccc(NCc2nc3ccccc3n2CCOc2ccc(C)cc2)cc1	91*	70*	39	0	-17	37*
Cc1ccc(Oc2ccc(OCC(=O)Nc3ccncc3)cc2)cc1	x	108*	x	x	x	103*
O=C1NN(c2cccc(Br)c2)C(=O)/C1=C/c1ccc(-c2cc([N+](=O)[O-])ccc2O)o1	x	79*	0	x	-13	-2
CCOc1ccc(NC(=O)CC2C(=O)N(c3ccccc3)C(=O)N2Cc2ccco2)cc1 (stereo not drawn)	5	0	-11	-1	-21	x
